Results published in ChEMBL document CHEMBL1139350, “Modulation of Wnt signaling through inhibition of secreted frizzled-related protein I (sFRP-1) with N-substituted piperidinyl diphenylsulfonyl sulfonamides” (J Med Chem, 2009).

Experiments:
Format in all cases: ADME, Microsome
[1] = Metabolic stability in rat liver microsomes assessed as half life
Method in brief: (§1)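 Stability in human or rat liver microsomes with compound at 1 µM, from DMSO solution.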

[2] = Metabolic stability in human liver microsomes assessed as half life; method in brief: as §1
[3] = Metabolic stability in rat liver microsomes assessed as half life in presence of NADPH
Method in brief: (§2)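 Advanced stability in human or rat liver microsomes run with NADPH, with and without UDPGA, on compound from 1 µM DMSO solution.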

[4] = Metabolic stability in human liver microsomes assessed as half life in presence of NADPH; method in brief: as §2

**Q.** For `CC(C)(C)OC(=O)N1CCC[C@H]1C(=O)N1CCC(NS(=O)(=O)c2cc(S(=O)(=O)c3ccccc3)ccc2C(F)(F)F)CC1`, which half-life [1] is on record?
**A.** > 1 min

**Q.** And the half-life [2]?
**A.** > 1 min

**Q.** Which results are given for `CC(C)(C)CCN1CCC[C@H]1C(=O)N1CCC(NS(=O)(=O)c2cc(S(=O)(=O)c3ccccc3)ccc2C(F)(F)F)CC1`?
**A.** half-life [1]: > 8 min; half-life [2]: > 5 min

**Q.** With `CC(C)(C)CC(=O)N1CCC[C@H]1C(=O)N1CCC(NS(=O)(=O)c2cc(S(=O)(=O)c3ccccc3)ccc2C(F)(F)F)CC1` as the compound, how does the half-life [1] read?
**A.** > 3 min

**Q.** What about the half-life [2] of the same compound?
**A.** > 1 min

**Q.** What does the source list for `O=S(=O)(NC1CCNCC1)c1cc(S(=O)(=O)c2ccccc2)ccc1C(F)(F)F`?
**A.** half-life [3]: > 60 min; half-life [4]: > 60 min

**Q.** What does the source list for `CC(C)(C)NC(=O)N1CCC[C@H]1C(=O)N1CCC(NS(=O)(=O)c2cc(S(=O)(=O)c3ccccc3)ccc2C(F)(F)F)CC1`?
**A.** half-life [1]: > 3 min; half-life [2]: > 2 min
